Shown are actives, neighbours in structure and some others; about 2.2% of the full set was active somewhere.
F508del corr: F508del CFTR correction, initial screen, CFBE line, single point; 350,000 compounds, 0.36% hits; AID 720511, 2013; activity (quench increase), % at 7.58 µM; CFBE cells, YFP halide quenching; stimulated with forskolin plus potentiator P3; % fluorescence drop versus neutral controls;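 active means mean added fluorescence quench of at least 8% versus neutral control, with both replicates also reaching 8%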;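 further: cells transiently co-express mutant CFTR-F508del with the halide-sensitive YFP; corrector assay measuring rescue of mutant channel to the surface after 24 h compound exposure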
dFosB act-1: activators of delta FosB homodimer, primary screen, biochemical, fluorescence polarization, TAMRA-CDK5 oligo, single point; activation, % at 25 µM; purified delta FosB; percent of positive-control signal above neutral wells; 340,000 compounds, 0.99% hits;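 active means mean activation above about 17%, with every replicate also reaching it, limit read from the data, passing the limit was not always enough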
Target sequence (P13346 whole entry, looked up): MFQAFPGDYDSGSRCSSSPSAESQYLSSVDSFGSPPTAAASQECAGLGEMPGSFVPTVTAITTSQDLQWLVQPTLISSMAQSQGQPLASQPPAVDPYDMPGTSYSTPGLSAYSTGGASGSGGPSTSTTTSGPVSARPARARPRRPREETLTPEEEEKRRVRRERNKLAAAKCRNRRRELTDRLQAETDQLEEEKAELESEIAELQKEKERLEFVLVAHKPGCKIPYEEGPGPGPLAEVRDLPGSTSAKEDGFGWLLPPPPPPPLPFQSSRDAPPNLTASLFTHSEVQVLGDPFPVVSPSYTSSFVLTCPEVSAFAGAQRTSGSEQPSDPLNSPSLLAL
S100A4 MyoIIA: inhibitors of S100A4-myosin IIA peptide binding, primary screen, biochemical, fluorescence polarization, TAMRA-MyoIIA peptide | Protein S100-A4 (Homo sapiens), P26447 | inhibition, % at 10.7 µM | 360,000 compounds, 0.14% hits;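 active means mean inhibition of at least 70% across replicates, with every replicate also reaching that level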
Target sequence (P26447 whole entry, looked up): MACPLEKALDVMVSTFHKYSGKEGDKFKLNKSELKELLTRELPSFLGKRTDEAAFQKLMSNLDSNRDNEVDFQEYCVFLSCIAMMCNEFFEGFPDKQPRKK
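Material: human S100A4 monomer with TAMRA-labelled myosin IIA peptide; buffer or medium: HEPES pH 7.2 with CaCl2, KCl, NaCl, DTT, Triton; compound dosing: one concentration per compound; schedule: 5 min incubation before reading; benchmarks: neutral control DMSO, positive control TFP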
FGF22 binding: binders of human FGF22 protein, primary screen, FGF22 synaptogenesis inhibitor project, biophysical, thermal shift, single point. AID 651658, 2012. recombinant FGF22 thermal shift, SYPRO orange fluorescence; percent of sucrose octasulfate shift, DMSO zero. activity (Tm shift, normalised), % at 9.99 µM. Fibroblast growth factor 22 (Homo sapiens), Q9HCT0. 340,000 compounds, 1.5% hits;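 active means mean Tm shift, scaled 0 neutral to 100 positive control, at about 1.3% or above, every replicate too, limit read from the data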
Target sequence (Q9HCT0 whole entry, looked up): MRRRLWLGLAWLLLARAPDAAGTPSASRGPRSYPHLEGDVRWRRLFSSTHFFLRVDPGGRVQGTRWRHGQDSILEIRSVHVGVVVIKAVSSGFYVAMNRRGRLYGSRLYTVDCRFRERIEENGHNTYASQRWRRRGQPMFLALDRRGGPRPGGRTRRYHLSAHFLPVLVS
dFosB act-2: activators of mouse delta FosB DNA binding, confirmation, biochemical, fluorescence polarization, TAMRA-CDK5 oligo, cherry-picked samples | shares compounds with dFosB act-1 | 2,400 tested, under 10 active | purified delta FosB; normalised: neutral wells 0, positive control 100 | activation, % at 24.9 µM | AID 588690, 2011;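 active means highest replicate activation at or above 34% and every replicate reaching that threshold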;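 further: higher polarization means more probe DNA bound by delta FosB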
* hit, by the source's call; u = inconclusive; x = not tested or not shown.

SMILES | F508del corr | dFosB act-1 | S100A4 MyoIIA | FGF22 binding | dFosB act-2
CCc1cc2ccc(OC)cc2nc1SCC(=O)Nc1cc(C)on1 | x | 111* | x | x | 0
Cc1cc(C)c2c(N)c(C(=O)c3ccc(Cl)c(Cl)c3)sc2n1 | 1 | 37* | -12 | 0 | 4
COCC(=O)N1[C@@H](CO)[C@H](c2ccccc2)C12CN(C(=O)NC1CCCC1)C2 | -1 | x | 13 | x | x
C[C@@H]1CCCCO[C@H](CN(C)C(=O)Cc2ccccc2)[C@H](C)CN([C@@H](C)CO)C(=O)c2cc(NC(=O)Nc3ccc4c(c3)OCO4)ccc2O1 | 1 | x | -13 | -1 | x
COc1ccc(C(=O)N/N=C/c2ccc(OC)c(CSc3ccccn3)c2)cc1 | 1 | -10 | 5 | 0 | x
Cc1ccc(CNC(=O)c2nnn(CC(=O)Nc3cc(C)cc(C)c3)c2N)cc1 | 0 | 88* | 4 | 0 | -7
COC(=O)C[C@H]1CC[C@H]2[C@H](COc3ccc(NS(C)(=O)=O)cc3C(=O)N2C)O1 | -1 | x | x | 0 | x
Cn1c(N)c(C(=O)CSc2nn(-c3ccc(F)cc3)c(=S)s2)c(=O)n(C)c1=O | -1 | 52* | 1 | 0 | 0
O=C(Cc1ccccc1)Nc1ccc2oc(-c3cccnc3)nc2c1 | x | 22* | x | x | 1
CNC(=S)N1CCN(CCNC2=CC(=O)CC(C)(C)C2)CC1 | 1 | -7 | 8 | 0 | x
COc1ccc2c3c(n(C)c2c1)[C@H](CO)N(C(=O)C1CCC1)CC31CN(C(=O)CN(C)C)C1 | -4 | x | -27 | 0 | x
C[C@@H]1CN([C@@H](C)CO)C(=O)c2cc(NS(=O)(=O)c3cn(C)cn3)ccc2O[C@@H]1CN(C)C(=O)Nc1ccc2c(c1)OCO2 | -2 | x | -11 | 0 | x
CC(C)c1nnc(SCC(=O)NCc2ccc3c(c2)OCO3)n1C | x | 3 | x | x | x
NS(=O)(=O)c1ccc(CCNC(=O)C2CCC(Cn3c(=S)[nH]c4ccccc4c3=O)CC2)cc1 (configuration not stated) | 1 | 18* | 3 | 0 | 3
O=C(NC(=S)Nc1ccc2oc(=O)ccc2c1)c1cccc(Cl)c1 | 1 | 88* | 1 | -1 | 0
COc1c(Cl)cc(Cl)cc1/C=N/NC(=O)c1nnn(-c2nonc2N)c1CN1CCC(C)CC1 | -3 | -1 | -2 | 0 | x
COc1cc2[nH]c(=O)c(C(=O)NCCCN3CCCCC3)c(O)c2cc1OC | x | 26* | x | x | u
CCOc1cc(/C=N/NC(=O)C(=O)NCc2ccc3c(c2)OCO3)ccc1OCC(=O)N1CCOCC1 | 0 | 20* | 0 | 0 | 0
O=C(NC(NC(=O)c1c(F)cccc1F)c1ccc([N+](=O)[O-])cc1)c1c(F)cccc1F | 0 | 24* | 3 | 0 | 5
Cc1c(Cc2ccccc2)sc(NC(=O)c2ccco2)c1C(N)=O | x | 21* | x | x | 3
O=C(COC(=O)/C=C/c1cccc(Cl)c1)Nc1ccc2[nH]c(=O)[nH]c2c1 | -1 | 27* | 25 | 0 | 0
CCN(CC)c1ccc(/C=N/NC(=O)Nc2ccccc2)cc1 | 1 | -10 | 3 | 43 | x
Cc1ccc(S(=O)(=O)/C(C#N)=C/c2c(N3CCN(Cc4ccccc4)CC3)nc3ccccn3c2=O)cc1 | 1 | 13 | -11 | 0 | x
O=C(CN1C(=O)C2CC=CCC2C1=O)Nc1nnc(SCc2c(Cl)cccc2Cl)s1 (configuration not stated) | x | 39* | x | x | -6
Cc1ccc(C(=O)COC(=O)c2ccc3c(c2)C(=O)N(c2cccc4ncccc24)C3=O)cc1 | 2 | 49* | 7 | 0 | 5
SMILES | F508del corr | dFosB act-1 | S100A4 MyoIIA | FGF22 binding | dFosB act-2
Cc1ccccc1-c1cnc2c(c1)C(=O)N([C@@H](C)CO)C[C@H](C)[C@H](CN(C)C(=O)CN(C)C)O2 | -2 | x | -31 | 0 | x
Cc1ccc(NC(=O)Nc2ccc3c(c2)C(=O)OC3)cc1Cl | 0 | 29* | 0 | 0 | 3
CCN(CC)CCN(C(=O)c1ccc2c(c1)OCCO2)c1nc2cc(C)cc(C)c2s1 | -1 | 30* | -3 | 0 | 4
O=C(O)/C=C/C(=O)NCCCc1ccccc1 | -2 | 4 | -1 | 1 | x
NCCCCc1ccc2ccc3cccc4ccc1c2c34 | 1 | 32* | -1 | 0 | 1
COc1ccc(Cl)cc1C(=O)NC(=S)Nc1cc(-c2nc3ccccc3[nH]2)ccc1C | x | 36* | x | x | 2
N#C/C(=C/c1ccc(F)cc1)c1nnc(NC(=O)c2ccccc2)s1 | 7 | 21* | 1 | 0 | -6
COc1ccc(C(=O)Nc2ccc(NC(=O)c3cccs3)cn2)cc1 | 0 | 33* | -1 | 0 | 2
CC(=O)c1cccc(NC(=O)CC2S/C(=N/N=C/c3ccccc3)NC2=O)c1 (configuration not stated) | x | 49* | x | x | 3
Cc1cc(C)cc(NC(=O)[C@H](NC(=O)[C@@H]2Cc3ccccc3CN2)c2ccccc2)c1 | x | 47* | x | x | 1
CCCc1cc(=O)n2[nH]c(C)nc2n1 | x | 1 | x | x | x
NS(=O)(=O)c1cccc(NC(=O)c2cc(=O)c3ccccc3o2)c1 | 0 | 19* | -3 | 0 | -2
O=C(Nc1ccc([N+](=O)[O-])cc1Br)c1cc2ccccc2nc1Cl | 2 | 113* | 2 | 0 | -6
C=CCN(c1ccccc1OC)S(=O)(=O)c1cccc(C(=O)NCC(c2ccc(OC)cc2)N2CCCC2)c1 (configuration not stated) | 1 | 27* | -13 | 0 | -2
CCCNC(=O)N1C[C@@H]2[C@H](c3ccccc31)[C@H](CO)N2C(=O)Nc1ccc(F)cc1 | 1 | x | 5 | 1 | x
CCOC(=O)N1CCN(C(=O)C2CCN(S(=O)(=O)c3cc(C)ccc3OC)CC2)CC1 | 1 | -4 | 10 | 0 | x
O=C1N/C(=N/N=C/c2ccco2)SC1Cc1ccccc1 (configuration not stated) | -2 | 21* | 10 | 0 | 8
CCCC#Cc1ccc2c(c1)O[C@H](CN(C)C(=O)Nc1ccc(OC)cc1)[C@@H](C)CN([C@@H](C)CO)S2(=O)=O | 2 | x | -8 | -1 | x
C[C@@H]1CN([C@@H](C)CO)C(=O)Cc2cc(NS(C)(=O)=O)ccc2O[C@@H]1CN(C)Cc1ccncc1 | 0 | x | 2 | 0 | x
CO[C@@H]1CN(C)C(=O)c2cc(NC(=O)Nc3cc(F)ccc3F)ccc2OC[C@H](C)NC[C@H]1C | -2 | x | 0 | -1 | x
COc1ccc2c3c(n(C)c2c1)[C@H](CO)N(C(=O)C1CCCC1)CC31CN(C)C1 | 0 | x | 7 | 0 | x
CCOC(=O)N1CCC(NC(=O)c2ccc3c(c2)N=C(CC)c2cc(C)ccc2S3)CC1 | 1 | 0 | -6 | 0 | x
